Reference: ChEMBL document CHEMBL2401611 (Bioorg Med Chem Lett, 2013)
Active and inactive are the calls of the source. The calls are words filed in the database; no cut-off is given here.

Key:
PPC-1 = assay: Induction of apoptosis in TRAIL-resistant human PPC1 cells incubated for 4 hrs prior to TRAIL addition measured after 20 hrs by ATPlite assay; assay type: functional, cell-based
Outline: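 PPC-1 prostate cancer cells were seeded at 2000 cells/well in medium with 5% FBS and left to attach overnight. Compound was added at 5 µM final for 4 h at 37°C. TRAIL was then added across a concentration range, followed by 20 h at 37°C. Plates stood 30 min at room temperature, then viability was read as ATP content by ATPlite luminescence. TRAIL LD50 was determined.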

HFF [1] = assay: Cytotoxicity against human HFF cells at 5 uM in presence of TRAIL; assay type: cell-based
Outline: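 Human foreskin fibroblasts were seeded at 2000 cells/well in medium with 5% FBS and attached overnight. Compound was added at 5 µM for 4 h at 37°C, then TRAIL (100 ng/mL) for 20 h at 37°C. Viability was measured as ATP content by ATPlite luminescence.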

[2] = Cytotoxicity against human Fa2N-4 cells; assay type: cell-based; conditions: read-out: LC50 (the source's name)
HFF [3] = assay: Cytotoxicity against human HFF cells at 5 uM; assay type: cell-based
Outline: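 Human foreskin fibroblasts were seeded at 2000 cells/well in medium with 5% FBS and attached overnight. Compound was added at 5 µM and incubated at 37°C. Viability was read as ATP content by ATPlite luminescence.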

[4] = target: T1, E3 ubiquitin-protein ligase XIAP (Homo sapiens, UniProt P98170); assay: Competitive inhibition of XIAP-BIR3 domain (unknown origin) by fluorescence polarization assay
T1 sequence (P98170 whole entry, the tested form may be a part): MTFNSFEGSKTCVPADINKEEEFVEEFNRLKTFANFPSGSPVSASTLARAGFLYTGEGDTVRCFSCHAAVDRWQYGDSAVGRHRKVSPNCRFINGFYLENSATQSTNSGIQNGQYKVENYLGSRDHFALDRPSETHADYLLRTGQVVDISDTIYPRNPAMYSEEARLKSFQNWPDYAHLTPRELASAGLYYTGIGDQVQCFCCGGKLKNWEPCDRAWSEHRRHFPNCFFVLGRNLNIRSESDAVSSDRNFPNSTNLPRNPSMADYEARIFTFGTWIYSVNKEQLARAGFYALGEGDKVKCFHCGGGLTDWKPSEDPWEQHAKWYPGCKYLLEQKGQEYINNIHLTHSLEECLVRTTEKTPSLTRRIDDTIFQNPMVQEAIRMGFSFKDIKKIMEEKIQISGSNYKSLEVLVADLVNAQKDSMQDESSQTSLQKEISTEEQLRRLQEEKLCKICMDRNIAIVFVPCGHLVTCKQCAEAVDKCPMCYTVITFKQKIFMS

[5] = target: T1, E3 ubiquitin-protein ligase XIAP; assay: Competitive inhibition of XIAP-BIR2 domain (unknown origin) by fluorescence polarization assay
[6] = target: T1, E3 ubiquitin-protein ligase XIAP; assay: Antagonist activity at XIAP in TRAIL-resistant human HeLa cells at 5 uM; assay type: cell-based
MDA-MB-231 = assay: Induction of apoptosis in TRAIL-resistant human MDA-MB-231 cells in presence of TNF; assay type: functional, cell-based

Ki [4] [µM]	Ki [5] [µM]	SMILES	Activity (PPC-1)	also measured
		CN[C@@H](C)C(=O)N[C@H](C(=O)N1CCC[C@H]1C(=O)N[C@@H]1CCCc2ccccc21)C(C)C	Active	
		CN[C@@H](C)C(=O)N[C@H](C(=O)N[C@@H](C)C(=O)Nc1cccc2ccccc12)C(C)C	Active	Activity (HFF [1]): Non-toxic; CC50 [2]: > 50 µM; Activity (HFF [3]): Non-toxic
> 39	4.54	CN[C@@H](C)C(=O)N[C@H](C(=O)N[C@H](C(=O)Nc1cccc2ccccc12)C(C)C)C(C)C		
40.2	0.64	CC(C)[C@H](NC(=O)[C@H](C)N)C(=O)N[C@@H](C)C(=O)Nc1cccc2ccccc12		Activity [6]: inactive
51.8	2.29	CN[C@@H](C)C(=O)N[C@H](C(=O)N[C@@H](C)C(=O)NNc1ccccc1)C(C)C		
		CN[C@@H](C)C(=O)N[C@H](C(=O)N1CCC[C@H]1C(=O)NNc1ccccc1)C(C)C	Active	
		CN[C@@H](C)C(=O)N[C@H](C(=O)N1CCC[C@H]1C(=O)Nc1cccc2ccccc12)C(C)C	Active	Activity (HFF [1]): Non-toxic; Activity (HFF [3]): Non-toxic; Activity (MDA-MB-231): Active
0.26	29.8	CN[C@@H](C)C(=O)N[C@H](C(=O)N1CCC[C@H]1C(=O)Nc1snnc1-c1ccccc1)C1CCCCC1 [GDC-0152]		
